# Laboratory results published in PMC10205775 (Saudi Pharmaceutical Journal : SPJ, 2023).
# Values joined by “and” are separate entries in the source; they are usually repeats but may differ in a detail not shown here. Identical values can stand only once.
# Legend:
# MDA-MB-231 = test: MTT antiproliferative assay, MDA-MB-231; format: cell-based; conditions: Homo sapiens, MDA-MB-231, read-out: In vitro Cytotoxicity IC50 MDA-MB-231
# HepG2 = test: MTT antiproliferative assay, HepG2; format: cell-based; conditions: Homo sapiens, HepG2, read-out: In vitro Cytotoxicity IC50 HepG2
# HeLa = test: MTT antiproliferative assay, HeLa; conditions: Homo sapiens, read-out: In vitro Cytotoxicity IC50 HeLa
# MCF-7 = test: MTT antiproliferative assay, MCF-7; conditions: Homo sapiens, MCF7, read-out: In vitro Cytotoxicity IC50 MCF-7
# [1] = tested on: HepG2, MCF-7, MDA-MB-231 and HeLa; test: MTT antiproliferative assay, all tested cell lines; format: cell-based; conditions: Homo sapiens, read-out: IC50 values against all tested cell lines (range)
# CDK2 = CDK2 (Homo sapiens, UniProt P24941); test: In vitro protein kinase assay, CDK2; format: biochemical
# HepG2 cells [2] = test: Cell cycle distribution by flow cytometry; format: cell-based, human; conditions: 8.39 μM of compound 7, 24 h
# Her2 = Her2 (Homo sapiens, UniProt P04626); test: In vitro protein kinase assay, Her2; format: biochemical
# HepG2 cells [3] = test: Annexin-V/propidium iodide double staining apoptosis assay; format: cell-based, human; conditions: 24 h incubation
# Caspase 3 = test: Apoptotic protein expression, Caspase 3; format: cell-based, human; conditions: HepG2 cells, 8.39 μM of compound 7, 24 h; control = 1
# In short: (§1)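 HepG2 cells were incubated with 8.39 μM test compound for 24 h. Apoptotic protein levels were measured by a previously reported method. Expression was normalised to β-actin and given as fold change versus untreated HepG2 cells, which were set to 1. Values are means of three experiments.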
# EGFR = EGFR (Homo sapiens, UniProt P00533); test: In vitro protein kinase assay, EGFR; format: biochemical
# VEGFR2 = VEGFR2 (Homo sapiens, UniProt P35968); test: In vitro protein kinase assay, VEGFR2; format: biochemical
# Caspase 9 = test: Apoptotic protein expression, Caspase 9; format: cell-based, human; conditions: HepG2 cells, 8.39 μM of compound 7, 24 h; control = 1
# In short: as §1
# EGFR, sequence (P00533 25-1210): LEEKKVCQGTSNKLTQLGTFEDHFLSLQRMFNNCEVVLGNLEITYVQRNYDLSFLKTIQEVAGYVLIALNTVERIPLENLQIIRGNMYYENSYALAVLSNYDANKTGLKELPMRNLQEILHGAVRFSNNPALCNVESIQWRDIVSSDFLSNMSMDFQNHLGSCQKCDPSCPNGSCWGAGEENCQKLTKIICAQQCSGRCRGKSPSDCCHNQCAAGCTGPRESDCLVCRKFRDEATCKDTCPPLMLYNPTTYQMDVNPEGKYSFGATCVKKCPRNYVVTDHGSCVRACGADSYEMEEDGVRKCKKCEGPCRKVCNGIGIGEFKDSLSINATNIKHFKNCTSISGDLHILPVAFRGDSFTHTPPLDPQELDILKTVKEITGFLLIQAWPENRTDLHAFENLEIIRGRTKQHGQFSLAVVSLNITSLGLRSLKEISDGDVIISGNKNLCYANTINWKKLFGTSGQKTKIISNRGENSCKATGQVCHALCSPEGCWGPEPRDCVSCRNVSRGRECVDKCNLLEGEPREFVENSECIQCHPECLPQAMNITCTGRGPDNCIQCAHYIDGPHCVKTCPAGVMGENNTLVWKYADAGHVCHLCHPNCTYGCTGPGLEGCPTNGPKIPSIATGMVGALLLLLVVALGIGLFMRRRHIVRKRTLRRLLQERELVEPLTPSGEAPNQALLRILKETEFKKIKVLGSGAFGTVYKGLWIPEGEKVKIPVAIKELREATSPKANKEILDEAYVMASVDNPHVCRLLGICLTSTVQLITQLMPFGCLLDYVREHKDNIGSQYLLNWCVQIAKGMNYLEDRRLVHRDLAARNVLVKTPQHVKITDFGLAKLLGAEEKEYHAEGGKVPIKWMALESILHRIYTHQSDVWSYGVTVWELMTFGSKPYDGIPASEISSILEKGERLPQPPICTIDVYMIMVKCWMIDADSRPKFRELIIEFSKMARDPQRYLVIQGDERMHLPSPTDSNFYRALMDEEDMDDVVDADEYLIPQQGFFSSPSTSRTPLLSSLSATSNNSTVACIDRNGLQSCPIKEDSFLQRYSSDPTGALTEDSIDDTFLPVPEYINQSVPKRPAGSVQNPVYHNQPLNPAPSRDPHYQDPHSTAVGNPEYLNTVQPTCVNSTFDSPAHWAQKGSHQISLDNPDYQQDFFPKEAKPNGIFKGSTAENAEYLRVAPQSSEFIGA
# VEGFR2, sequence (P35968 20-1356): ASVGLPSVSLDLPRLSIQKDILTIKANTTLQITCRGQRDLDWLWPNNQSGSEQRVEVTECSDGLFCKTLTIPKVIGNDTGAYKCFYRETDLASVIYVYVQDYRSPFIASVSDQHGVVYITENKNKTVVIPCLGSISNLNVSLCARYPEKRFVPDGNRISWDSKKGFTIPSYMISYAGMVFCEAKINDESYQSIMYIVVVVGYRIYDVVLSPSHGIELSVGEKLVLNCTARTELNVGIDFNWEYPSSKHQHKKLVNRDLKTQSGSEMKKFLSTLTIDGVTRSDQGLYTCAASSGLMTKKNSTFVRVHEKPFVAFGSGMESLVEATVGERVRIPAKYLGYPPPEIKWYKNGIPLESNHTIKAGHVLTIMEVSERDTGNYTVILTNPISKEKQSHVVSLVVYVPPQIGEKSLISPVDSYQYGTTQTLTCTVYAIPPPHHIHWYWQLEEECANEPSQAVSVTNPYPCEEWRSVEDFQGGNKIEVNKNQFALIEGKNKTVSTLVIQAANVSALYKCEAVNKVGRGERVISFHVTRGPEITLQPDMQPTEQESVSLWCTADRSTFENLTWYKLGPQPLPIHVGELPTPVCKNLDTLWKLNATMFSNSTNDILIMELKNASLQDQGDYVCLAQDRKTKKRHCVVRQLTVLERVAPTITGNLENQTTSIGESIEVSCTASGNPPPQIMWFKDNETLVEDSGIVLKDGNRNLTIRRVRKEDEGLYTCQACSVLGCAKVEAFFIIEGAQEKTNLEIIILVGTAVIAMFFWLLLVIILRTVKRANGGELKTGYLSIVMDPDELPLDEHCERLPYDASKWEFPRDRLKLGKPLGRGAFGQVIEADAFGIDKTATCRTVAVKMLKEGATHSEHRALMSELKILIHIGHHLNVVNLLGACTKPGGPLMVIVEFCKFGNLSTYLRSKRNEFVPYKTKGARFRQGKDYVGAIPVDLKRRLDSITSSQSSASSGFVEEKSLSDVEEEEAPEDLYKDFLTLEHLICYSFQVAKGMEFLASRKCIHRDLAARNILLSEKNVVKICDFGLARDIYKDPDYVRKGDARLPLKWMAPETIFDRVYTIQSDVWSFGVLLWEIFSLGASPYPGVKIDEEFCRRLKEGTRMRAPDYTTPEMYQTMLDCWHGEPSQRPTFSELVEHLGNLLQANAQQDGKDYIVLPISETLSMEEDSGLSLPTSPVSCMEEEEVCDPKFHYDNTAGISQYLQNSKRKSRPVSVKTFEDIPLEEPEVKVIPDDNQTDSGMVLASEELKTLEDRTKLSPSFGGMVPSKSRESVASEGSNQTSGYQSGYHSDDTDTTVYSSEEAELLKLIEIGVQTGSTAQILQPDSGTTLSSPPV
# Her2, sequence (P04626 23-1255): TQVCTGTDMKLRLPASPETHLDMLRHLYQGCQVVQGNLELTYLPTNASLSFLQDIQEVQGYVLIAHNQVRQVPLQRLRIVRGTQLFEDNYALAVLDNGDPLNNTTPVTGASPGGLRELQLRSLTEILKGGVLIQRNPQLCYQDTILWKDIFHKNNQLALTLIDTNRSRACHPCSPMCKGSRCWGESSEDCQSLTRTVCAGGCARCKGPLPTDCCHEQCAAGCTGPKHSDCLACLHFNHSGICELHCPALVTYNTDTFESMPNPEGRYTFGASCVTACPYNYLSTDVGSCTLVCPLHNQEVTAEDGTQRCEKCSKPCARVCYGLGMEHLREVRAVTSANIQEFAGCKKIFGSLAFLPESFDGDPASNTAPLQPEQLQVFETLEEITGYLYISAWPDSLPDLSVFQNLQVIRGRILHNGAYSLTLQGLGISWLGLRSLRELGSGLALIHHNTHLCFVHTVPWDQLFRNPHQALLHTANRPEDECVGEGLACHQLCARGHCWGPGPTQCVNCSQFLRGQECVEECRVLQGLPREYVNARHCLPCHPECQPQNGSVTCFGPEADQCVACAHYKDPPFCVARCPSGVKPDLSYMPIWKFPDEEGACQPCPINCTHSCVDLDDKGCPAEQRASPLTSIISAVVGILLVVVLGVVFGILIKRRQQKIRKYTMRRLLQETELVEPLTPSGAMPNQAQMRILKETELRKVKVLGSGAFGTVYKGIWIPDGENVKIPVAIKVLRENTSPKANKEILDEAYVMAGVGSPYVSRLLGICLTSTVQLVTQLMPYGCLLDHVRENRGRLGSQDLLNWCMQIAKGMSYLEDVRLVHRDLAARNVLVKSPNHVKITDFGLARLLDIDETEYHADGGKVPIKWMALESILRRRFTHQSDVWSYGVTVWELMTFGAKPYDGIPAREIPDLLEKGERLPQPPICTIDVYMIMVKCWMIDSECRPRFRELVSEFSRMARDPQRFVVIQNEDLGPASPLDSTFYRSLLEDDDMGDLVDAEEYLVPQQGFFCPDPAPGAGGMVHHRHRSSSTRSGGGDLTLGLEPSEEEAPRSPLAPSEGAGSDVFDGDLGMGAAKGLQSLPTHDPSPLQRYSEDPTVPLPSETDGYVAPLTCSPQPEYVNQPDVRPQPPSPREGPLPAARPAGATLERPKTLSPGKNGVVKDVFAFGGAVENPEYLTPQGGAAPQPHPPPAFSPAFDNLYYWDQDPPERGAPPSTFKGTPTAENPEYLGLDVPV
smiles,measurement,setting,value
"Cc1ccc2c(c1)C(=NNc1ncnc3[nH]ccc13)C(=O)N2 [Compound 6, 3-(2-(7H-pyrrolo[2,3-d]pyrimidin-4-yl)hydrazineylidene)-5-methylindolin-2-one]",IC50,MDA-MB-231,15.2 ± 1.1 µM
same,IC50,HepG2,11.7 ± 0.9 µM
same,IC50,HeLa,19.8 ± 1.3 µM
same,IC50,MCF-7,27.6 ± 2 µM
same,IC50,[1],7.86 to 27.6 µM
"O=C1Nc2ccccc2C1=NNc1ncnc2[nH]ccc12 [Compound 3, 3-(2-(7H-pyrrolo[2,3-d]pyrimidin-4-yl)hydrazineylidene)indolin-2-one]",IC50,MDA-MB-231,7.86 ± 0.6 µM
same,IC50,HepG2,19.1 ± 1.4 µM
same,IC50,HeLa,9.86 ± 0.7 µM
same,IC50,MCF-7,14.2 ± 1.2 µM
same,IC50,[1],7.86 to 27.6 µM
"O=C1Nc2ccc(F)cc2C1=NNc1ncnc2[nH]ccc12 [Compound 5, 3-(2-(7H-pyrrolo[2,3-d]pyrimidin-4-yl)hydrazineylidene)-5-fluoroindolin-2-one]",IC50,MDA-MB-231,32.5 ± 2.1 µM
same,IC50,HepG2,37.3 ± 2.5 µM
same,IC50,HeLa,29.1 ± 2 µM
same,IC50,MCF-7,41.6 ± 2.6 µM
"O=C1Nc2ccc(Cl)cc2C1=NNc1ncnc2[nH]ccc12 [Compound 4, 3-(2-(7H-pyrrolo[2,3-d]pyrimidin-4-yl)hydrazineylidene)-5-chloroindolin-2-one]",IC50,MDA-MB-231,21.1 ± 1.8 µM
same,IC50,HepG2,28.4 ± 2.1 µM
same,IC50,HeLa,24.2 ± 1.8 µM
same,IC50,MCF-7,33.9 ± 2.2 µM
"O=C1Nc2ccc([N+](=O)[O-])cc2C1=NNc1ncnc2[nH]ccc12 [Compound 8, 3-(2-(7H-pyrrolo[2,3-d]pyrimidin-4-yl)hydrazineylidene)-5-nitroindolin-2-one]",IC50,MDA-MB-231,36.9 ± 2.4 µM
same,IC50,HepG2,52.1 ± 2.9 µM
same,IC50,HeLa,38 ± 2.2 µM
same,IC50,MCF-7,48.5 ± 2.8 µM
"COc1ccc2c(c1)C(=NNc1ncnc3[nH]ccc13)C(=O)N2 [Compound 7, 3-(2-(7H-pyrrolo[2,3-d]pyrimidin-4-yl)hydrazineylidene)-5-methoxyindolin-2-one]",IC50,MDA-MB-231,5.28 ± 0.3 µM
same,IC50,HepG2,8.39 ± 0.7 µM
same,IC50,CDK2,302 ± 16 nM
same,DNA content (%) %G1,HepG2 cells [2],54.22%
same,DNA content (%) %G2/M,HepG2 cells [2],11.02%
same,DNA content (%) %S,HepG2 cells [2],34.76%
same,DNA content (%) %Sub–G1,HepG2 cells [2],32.34%
same,increase of the DNA in the sub-G1 compared to untreated cells,HepG2 cells [2],17 fold
same,IC50,HeLa,6.37 ± 0.3 µM
same,IC50,MCF-7,9.08 ± 0.7 µM
same,IC50,Her2,157 ± 22 nM
same,Apoptosis Early,HepG2 cells [3],9.91%
same,Apoptosis Late,HepG2 cells [3],15.92%
same,Apoptosis Total,HepG2 cells [3],32.34%
same,Necrosis,HepG2 cells [3],6.51%
same,Folds of gene expression (Normalized to β-actin) Caspase 3,Caspase 3,5.42 fold and 5.421 fold
same,IC50,EGFR,166 ± 10 nM
same,IC50,VEGFR2,224 ± 12 nM
same,Folds of gene expression (Normalized to β-actin) Caspase 9,Caspase 9,3.3 fold and 3.295 fold
"COc1cccc2c1C(=O)c1c(O)c3c(c(O)c1C2=O)C[C@@](O)(C(=O)CO)C[C@@H]3O[C@H]1C[C@H](N)[C@H](O)[C@H](C)O1 [Doxorubicin, reference compound]",IC50,HepG2,4.5 ± 0.2 µM
